Laboratory results: ChEMBL document CHEMBL1667809, “Synthesis and in vitro antibacterial activity of 7-(3-alkoxyimino-5-amino/methylaminopiperidin-1-yl)fluoroquinolone derivatives” (Bioorg Med Chem Lett, 2011)
In brackets after ≈: the same amount, converted by molar mass.

What was measured:
[1] = tested on: Staphylococcus aureus; experiment: Antibacterial activity against Staphylococcus aureus ATCC 25923 after 18 to 24 hrs by agar dilution method; assay type: functional
Method in brief: (§1)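 Agar dilution on Petri dishes, each inoculated with 10⁴ cfu of the strain and incubated at 35 °C for 18–24 h. MIC read as the lowest compound concentration giving no visible growth on the plate.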

[2] = tested on: Staphylococcus aureus; experiment: Antibacterial activity against methicillin-sensitive Staphylococcus aureus 10-04 after 18 to 24 hrs by agar dilution method; assay type: functional; method in brief: as §1
[3] = tested on: Staphylococcus aureus; experiment: Antibacterial activity against methicillin-resistant Staphylococcus aureus 10-05 after 18 to 24 hrs by agar dilution method; assay type: functional
Method in brief: (§2)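 Agar dilution on Petri dishes, each inoculated with 10⁴ cfu. Plates incubated at 35 °C for 18–24 h. MIC taken as the lowest test-compound concentration giving no visible growth on the plate. Reference drugs gemifloxacin, ciprofloxacin and levofloxacin run alongside for comparison.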

[4] = tested on: Staphylococcus epidermidis; experiment: Antibacterial activity against methicillin-sensitive Staphylococcus epidermidis 10-4 after 18 to 24 hrs by agar dilution method; assay type: functional; method in brief: as §1
[5] = tested on: Staphylococcus epidermidis; experiment: Antibacterial activity against methicillin-resistant Staphylococcus epidermidis 10-5 after 18 to 24 hrs by agar dilution method; assay type: functional; method in brief: as §2
[6] = tested on: Streptococcus pneumoniae; experiment: Antibacterial activity against Streptococcus pneumoniae 1001 after 18 to 24 hrs by agar dilution method; assay type: functional; method in brief: as §1
[7] = tested on: Streptococcus pyogenes; experiment: Antibacterial activity against Streptococcus hemolyticus 1002 after 18 to 24 hrs by agar dilution method; assay type: functional; method in brief: as §1
[8] = tested on: Escherichia coli; experiment: Antibacterial activity against Escherichia coli ATCC 25922 after 18 to 24 hrs by agar dilution method; assay type: functional; method in brief: as §1
[9] = tested on: Escherichia coli; experiment: Antibacterial activity against Escherichia coli 10-02 after 18 to 24 hrs by agar dilution method; assay type: functional; method in brief: as §1
[10] = tested on: Klebsiella pneumoniae; experiment: Antibacterial activity against Klebsiella pneumoniae 10-1 after 18 to 24 hrs by agar dilution method; assay type: functional; method in brief: as §1
[11] = tested on: Pseudomonas aeruginosa; experiment: Antibacterial activity against Pseudomonas aeruginosa ATCC 27853 after 18 to 24 hrs by agar dilution method; assay type: functional; method in brief: as §1
[12] = tested on: Pseudomonas aeruginosa; experiment: Antibacterial activity against Pseudomonas aeruginosa 10-1 after 18 to 24 hrs by agar dilution method; assay type: functional; method in brief: as §1
[13] = Cytotoxicity against african green monkey Vero cells after 24 hrs; assay type: cell-based; settings: chlorocebus sabaeus
Method in brief: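 Vero cells exposed to graded compound concentrations for 24 h, then viability assessed; CC₅₀ derived from the viability data.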

[14] = tested on: Staphylococcus epidermidis; experiment: Ratio of compound MIC to GMFX MIC for methicillin-resistant Staphylococcus epidermidis 10-5; assay type: functional
[15] = tested on: Staphylococcus epidermidis; experiment: Ratio of compound MIC to LVFX MIC for methicillin-resistant Staphylococcus epidermidis 10-5; assay type: functional
[16] = tested on: Staphylococcus epidermidis; experiment: Ratio of compound MIC to CPFX MIC for methicillin-resistant Staphylococcus epidermidis 10-5; assay type: functional
[17] = tested on: Staphylococcus aureus; experiment: Ratio of compound MIC to GMFX MIC for methicillin-sensitive Staphylococcus aureus 10-04; assay type: functional
[18] = tested on: Staphylococcus aureus; experiment: Ratio of compound MIC to LVFX MIC for methicillin-sensitive Staphylococcus aureus 10-04; assay type: functional
[19] = tested on: Staphylococcus aureus; experiment: Ratio of compound MIC to CPFX MIC for methicillin-sensitive Staphylococcus aureus 10-04; assay type: functional
[20] = tested on: Streptococcus pyogenes; experiment: Ratio of compound MIC to GMFX MIC for Streptococcus hemolyticus 1002; assay type: functional
[21] = tested on: Streptococcus pyogenes; experiment: Ratio of compound MIC to LVFX MIC for Streptococcus hemolyticus 1002; assay type: functional
[22] = tested on: Streptococcus pyogenes; experiment: Ratio of compound MIC to CPFX MIC for Streptococcus hemolyticus 1002; assay type: functional
[23] = tested on: Staphylococcus aureus; experiment: Ratio of compound MIC to GMFX MIC for methicillin-resistant Staphylococcus aureus 10-05; assay type: functional
[24] = tested on: Staphylococcus aureus; experiment: Ratio of compound MIC to LVFX MIC for methicillin-resistant Staphylococcus aureus 10-05; assay type: functional
[25] = tested on: Staphylococcus aureus; experiment: Ratio of compound MIC to CPFX MIC for methicillin-resistant Staphylococcus aureus 10-05; assay type: functional

Row | Structure (SMILES) | MIC [1] | MIC [2] | MIC [3] | MIC [4] | MIC [5] | MIC [6] | MIC [7] | MIC [8] | MIC [9] | MIC [10] | MIC [11] | MIC [12] | CC50 at 24 h [13] | Ratio [14] | Ratio [15] | Ratio [16] | Ratio [17] | Ratio [18] | Ratio [19] | also measured
1 | CO/N=C1\CC(N)CN(c2c(F)cc3c(=O)c(C(=O)O)cn(C4CC4)c3c2OC)C1 (centres undefined) | 0.25 µg/mL (≈ 0.597 µM) | 0.5 µg/mL (≈ 1.19 µM) | 4 µg/mL (≈ 9.56 µM) | 2 µg/mL (≈ 4.78 µM) | 4 µg/mL (≈ 9.56 µM) | 0.25 µg/mL (≈ 0.597 µM) | 4 µg/mL (≈ 9.56 µM) | 0.25 µg/mL (≈ 0.597 µM) | 0.25 µg/mL (≈ 0.597 µM) | 64 µg/mL (≈ 153 µM) | 4 µg/mL (≈ 9.56 µM) | 4 µg/mL (≈ 9.56 µM) | 885 µM | 2 | 2 | 4 | 4 | 4 | 4 | Ratio [20]: 2; Ratio [21]: 2; Ratio [22]: 2
2 | CCO/N=C1\CC(N)CN(c2c(F)cc3c(=O)c(C(=O)O)cn(C4CC4)c3c2OC)C1 (centres undefined) | 0.25 µg/mL (≈ 0.578 µM) | 0.125 µg/mL (≈ 0.289 µM) | 2 µg/mL (≈ 4.62 µM) | 1 µg/mL (≈ 2.31 µM) | 2 µg/mL (≈ 4.62 µM) | 0.125 µg/mL (≈ 0.289 µM) | 8 µg/mL (≈ 18.5 µM) | 0.25 µg/mL (≈ 0.578 µM) | 0.25 µg/mL (≈ 0.578 µM) | 128 µg/mL (≈ 296 µM) | 8 µg/mL (≈ 18.5 µM) | > 128 µg/mL | 879 µM | 4 | 4 | 8 | 16 | 16 | 16 | Ratio [23]: 2; Ratio [24]: 2; Ratio [25]: 2
